Measured values as given in ChEMBL document CHEMBL1125533, “Novel 1-(pyridylphenyl)-1-phenyl-2-imidazolylethanols with topical antiinflammatory activity” (J Med Chem, 1992).

How the values were obtained:
[1] = Partition coefficient (logP); format: physicochemical; details: octanol/water
Method in brief: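 log P estimated from reversed-phase HPLC retention time. Calibration curve built from shake-flask octanol/water log P values of eight pyridines. Log RT vs log P was linear.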

[2] = test system: Mus musculus; experiment: In vivo inhibitory activity in a phorbol myristyl acetate (PMA) ear edema model at a dose of 100 ug/ear; format: functional
Method in brief: (§1)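 Mouse ear edema, topical: inflammation induced by PMA, A23187 or arachidonic acid on one ear, with the unchallenged ear as control. Mice were killed by cervical dislocation at set times after challenge, and 6 mm punches were weighed. Edema = challenged minus unchallenged punch weight. Percent inhibition = [(C−T)/C]×100 at 100 μg/ear. Duplicate separate experiments, 10 animals per group. Student's t test.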

[3] = test system: Mus musculus; experiment: In vivo inhibitory activity against phorbol myristyl acetate (PMA) ear edema at a dose of 100 ug/ear; format: functional; method in brief: as §1
[4] = biological target: T1, Cyclooxygenase (Bos taurus, UniProt O62664+O62698); experiment: Inhibitory activity against Prostaglandin G/H synthase (bovine seminal vesicles); format: protein assay
T1 sequence (O62664 whole entry): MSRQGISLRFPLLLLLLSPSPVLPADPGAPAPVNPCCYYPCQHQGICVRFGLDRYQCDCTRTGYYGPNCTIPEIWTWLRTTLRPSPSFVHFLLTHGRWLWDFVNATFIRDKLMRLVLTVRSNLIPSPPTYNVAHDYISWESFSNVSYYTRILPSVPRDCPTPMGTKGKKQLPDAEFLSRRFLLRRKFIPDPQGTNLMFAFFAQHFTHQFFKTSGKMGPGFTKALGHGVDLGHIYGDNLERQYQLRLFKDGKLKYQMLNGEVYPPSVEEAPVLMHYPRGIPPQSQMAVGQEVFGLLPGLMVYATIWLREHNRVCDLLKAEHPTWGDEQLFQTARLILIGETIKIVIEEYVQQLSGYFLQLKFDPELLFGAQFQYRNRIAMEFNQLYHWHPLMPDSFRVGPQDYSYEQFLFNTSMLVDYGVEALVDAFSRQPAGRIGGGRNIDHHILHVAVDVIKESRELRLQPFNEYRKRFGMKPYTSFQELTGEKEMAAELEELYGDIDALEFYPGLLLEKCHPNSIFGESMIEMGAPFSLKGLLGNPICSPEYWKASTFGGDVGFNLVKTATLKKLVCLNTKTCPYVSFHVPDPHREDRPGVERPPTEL
T1 sequence (O62698 whole entry): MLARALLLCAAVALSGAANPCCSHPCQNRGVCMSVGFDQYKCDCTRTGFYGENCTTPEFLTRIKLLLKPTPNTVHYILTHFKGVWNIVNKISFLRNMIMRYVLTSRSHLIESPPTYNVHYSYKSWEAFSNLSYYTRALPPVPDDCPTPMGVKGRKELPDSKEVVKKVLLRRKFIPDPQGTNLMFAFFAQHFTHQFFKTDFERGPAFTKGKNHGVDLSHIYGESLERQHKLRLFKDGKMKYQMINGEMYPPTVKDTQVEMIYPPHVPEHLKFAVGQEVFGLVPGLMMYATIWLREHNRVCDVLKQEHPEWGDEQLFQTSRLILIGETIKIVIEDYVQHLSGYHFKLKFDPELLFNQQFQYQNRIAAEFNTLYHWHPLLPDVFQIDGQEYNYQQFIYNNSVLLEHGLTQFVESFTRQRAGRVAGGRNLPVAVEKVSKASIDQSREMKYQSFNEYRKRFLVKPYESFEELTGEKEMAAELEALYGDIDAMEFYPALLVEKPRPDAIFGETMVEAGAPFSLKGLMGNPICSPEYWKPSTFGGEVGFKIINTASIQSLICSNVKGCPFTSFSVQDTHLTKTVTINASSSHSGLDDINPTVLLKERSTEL

[5] = biological target: T2, Polyunsaturated fatty acid 5-lipoxygenase (Rattus norvegicus, UniProt P12527); experiment: Inhibitory activity against 5-lipoxygenase of RBL-1 cell line; format: cell-based
T2 sequence (P12527 whole entry): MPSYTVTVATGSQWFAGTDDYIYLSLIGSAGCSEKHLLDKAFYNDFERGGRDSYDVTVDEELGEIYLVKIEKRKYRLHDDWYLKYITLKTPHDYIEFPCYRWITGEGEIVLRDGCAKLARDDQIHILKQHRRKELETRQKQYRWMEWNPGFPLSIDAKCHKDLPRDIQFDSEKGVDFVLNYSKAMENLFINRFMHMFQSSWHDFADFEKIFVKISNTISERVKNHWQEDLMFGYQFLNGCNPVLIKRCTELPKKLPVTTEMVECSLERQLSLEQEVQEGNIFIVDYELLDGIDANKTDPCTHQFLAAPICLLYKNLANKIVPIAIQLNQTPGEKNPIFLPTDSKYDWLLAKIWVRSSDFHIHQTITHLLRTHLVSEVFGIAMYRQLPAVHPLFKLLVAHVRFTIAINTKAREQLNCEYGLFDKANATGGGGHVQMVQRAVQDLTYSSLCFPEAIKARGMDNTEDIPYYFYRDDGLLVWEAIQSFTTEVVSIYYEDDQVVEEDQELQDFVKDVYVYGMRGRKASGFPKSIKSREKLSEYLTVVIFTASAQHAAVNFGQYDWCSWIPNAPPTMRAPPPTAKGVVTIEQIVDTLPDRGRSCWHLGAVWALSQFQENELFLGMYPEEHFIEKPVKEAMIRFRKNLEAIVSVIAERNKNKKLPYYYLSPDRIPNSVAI

[6] = test system: Mus musculus; experiment: (§2) In vivo inhibitory activity against arachidonic acid(AA) ear edema at a dose of 100 ug/ear; format: functional
Method in brief: (§3)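 Topical mouse ear edema test at 100 µg/ear; the inflammogen is applied to one ear and the unchallenged ear serves as control. Mice are killed by cervical dislocation at set times, and 6 mm biopsy punches from each ear are weighed. Edema is the challenged-minus-unchallenged weight. Percent inhibition is [(C−T)/C]×100. Duplicate separate experiments, 10 animals per group; averages of two or more determinations.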

[7] = test system: Mus musculus; experiment: (§4) In vivo inhibitory activity against A-23187 ear edema at a dose of 100 ug/ear; format: functional; method in brief: as §1
[8] = test system: Mus musculus; experiment: as §2; format: functional; method in brief: as §1; remark: listed apart in the source
[9] = test system: Mus musculus; experiment: as §4; format: functional; method in brief: as §3; remark: listed apart in the source

logP [1]	SMILES	Inhibition [2]	other results
2.91	OC(Cn1ccnc1)(c1ccc(F)cc1)c1cccc(-c2ccncc2)c1 (stereo not given)	74%	
3.55	Cc1ccc(C(O)(Cn2ccnc2)c2ccc(Br)cc2)cc1 (stereo not given)	18%	
3.84	OC(CN1CCCC1)(c1ccc(F)cc1)c1ccc(-c2ccncc2)cc1 (stereo not given)	24%	
3.31	OC(Cn1ccnc1)(c1ccc(-c2cccnc2)cc1)c1ccc(F)cc1F (stereo not given)	52%	
3.3	OC(Cn1ccnc1)(c1ccc(F)cc1)c1cccc(Br)c1 (stereo not given)	38%	
3.34	OC(Cn1ccnc1)(c1ccc(F)cc1)c1cccc(-c2ccccn2)c1 (stereo not given)	61%	
3.37	OC(Cn1ccnc1)(c1ccc(-c2ccncc2)cc1)c1ccccc1Cl (stereo not given)	41%	
3.42	OC(Cn1ccnc1)(c1ccc(F)cc1)c1ccc(Br)cc1 (stereo not given)	29%	
3.27	OC(Cn1ccnc1)(c1ccc(Cl)cc1)c1ccc(-c2ccncc2)cc1 (stereo not given)	58%	
3.45	COC(C)(OC)c1ccc(C(O)(Cn2ccnc2)c2ccc(-c3ccncc3)cc2)cc1 (stereo not given)	61%	
2.61	COC(=O)c1ccc(C(O)(Cn2ccnc2)c2ccc(-c3ccncc3)cc2)cc1 (stereo not given)	62%	
3.58	OC(Cn1ccnc1)(c1ccc(F)cc1)c1ccc(-c2ccccn2)cc1 (stereo not given)	63%	
2.14	OC(Cn1cccn1)(c1ccc(F)cc1)c1ccc(-c2ccncc2)cc1 (stereo not given)	28%	
2.35	OC(Cn1cccc1)(c1ccc(F)cc1)c1ccc(-c2ccncc2)cc1 (stereo not given)	58%	
2.82	OC(CN1CCOCC1)(c1ccc(F)cc1)c1ccc(-c2ccncc2)cc1 (stereo not given)	41%	
2.95	OC(Cn1ccnc1)(c1ccc(F)cc1)c1ccc(F)cc1	50%	

The next lines start with the compound.

SMILES	logP [1]	Inhibition [2]	other results
OC(Cn1ccnc1)(c1ccc(-c2ccccc2)cc1)c1ccc(-c2ccncc2)cc1 (stereo not given)	3.86	49%	
OC(Cn1ccnc1)(c1ccccc1)c1ccc(Br)cc1 (stereo not given)	3.35	37%	
CC(=O)c1ccc(C(O)(Cn2ccnc2)c2ccc(-c3ccncc3)cc2)cc1 (stereo not given)	2.41	78%	
COc1ccc(C(O)(Cn2ccnc2)c2ccc(Br)cc2)cc1 (stereo not given)	4.02	31%	
OC(Cn1ccnc1)(c1ccc(F)cc1)c1ccc(-c2ccccc2)cc1 (stereo not given)	4.23	25%	
OC(Cn1ccnc1)(c1ccc(-c2ccccn2)cc1)c1ccc(F)cc1F (stereo not given)	3.65	51%	
OC(Cn1ccnc1)(c1ccc(F)cc1)c1ccccc1-c1cccnc1 (stereo not given)	3.26	62%	
CN(C)c1ccc(C(O)(Cn2ccnc2)c2ccc(-c3ccncc3)cc2)cc1 (stereo not given)	3.29	34%	
Cc1ccc(C(O)(Cn2ccnc2)c2ccc(-c3ccncc3)cc2)cc1 (stereo not given)	3.13	62%	ED50 [3]: 13.2 ug ear-1; IC50 [4]: > 750 µM; IC50 [5]: > 25 µM; Inhibition [6]: 16%; ED50 [7]: 13 ug ear-1
OC(Cn1ccnc1)(c1ccc(F)cc1)c1cccc(-c2cccnc2)c1 (stereo not given)	3.22	64%	
OC(Cn1ccnc1)(c1ccc(Br)cc1)c1ccccc1Cl (stereo not given)	3.87	26%	
OC(Cn1ccnc1)(c1ccccc1)c1ccc(-c2ccncc2)cc1 (stereo not given)	2.29	69%	
OC(Cn1ccnc1)(c1ccc(Br)cc1)c1ccc(F)cc1F (stereo not given)	3.44	22%	
OC(Cn1ccnc1)(c1ccc(F)cc1)c1ccccc1-c1ccncc1 (stereo not given)	2.51	86%	
OC(Cn1cncn1)(c1ccc(F)cc1)c1ccc(-c2ccncc2)cc1 (stereo not given)	1.67	53%	
OC(Cn1cnc2ccccc21)(c1ccc(F)cc1)c1ccc(-c2ccncc2)cc1 (stereo not given)	2.06	40%	
OC(Cn1ccnc1)(c1ccc(F)cc1)c1ccc(-c2ccncc2)cc1 (stereo not given)	2.47	72%	ED50 [3]: 4.6 ug ear-1; ED50 [8]: 543 ug ear-1; IC50 [4]: > 750 µM; IC50 [5]: > 25 µM; ED50 [7]: 21 ug ear-1
OCc1ccc(C(O)(Cn2ccnc2)c2ccc(-c3ccncc3)cc2)cc1 (stereo not given)	2.4	24%	
COc1ccc(C(O)(Cn2ccnc2)c2ccc(-c3ccncc3)cc2)cc1 (stereo not given)	3.55	74%	
O=Cc1ccc(C(O)(Cn2ccnc2)c2ccc(-c3ccncc3)cc2)cc1 (stereo not given)	2.38	67%	
Oc1ccc(C(O)(Cn2ccnc2)c2ccc(-c3ccncc3)cc2)cc1 (stereo not given)	2.49	37%	
OC(CCc1ncc[nH]1)(c1ccc(F)cc1)c1ccc(F)cc1	3.13	52%	
OC(Cn1ccnc1)(c1ccc(-c2ccncc2)cc1)c1ccc(F)cc1F (stereo not given)	2.54	73%	
OC(Cn1ccnc1)(c1cccc(Br)c1)c1ccc(F)cc1F (stereo not given)	3.6	42%	
OC(Cn1ccnc1)(c1ccc(-c2ccncc2)cc1)c1ccc(C(F)(F)F)cc1 (stereo not given)	3.11	58%	
Oc1c(Cc2ccccc2)ccc2ccccc12			ED50 [3]: 764 ug ear-1; ED50 [8]: 7 ug ear-1; IC50 [4]: > 750 µM; ED50 [7]: 5 ug ear-1
COc1ccc2c(c1)c(CC(=O)O)c(C)n2C(=O)c1ccc(Cl)cc1 [INDOMETHACIN]		10%	ED50 [8]: 902 ug ear-1; IC50 [5]: > 25 µM; ED50 [7]: 254 ug ear-1
CC(=O)N1CCN(c2ccc(OCC3COC(Cn4ccnc4)(c4ccc(Cl)cc4Cl)O3)cc2)CC1 (stereo not given) [KETOCONAZOLE]			ED50 [3]: 34 ug ear-1; IC50 [4]: > 750 µM; Inhibition [9]: 8%; IC50 [5]: > 25 µM; Inhibition [6]: 10%
COc1c(OC)c(OC(C)=O)c2cc(Cl)ccc2c1OC(C)=O [LONAPALENE]		15%	ED50 [8]: 103 ug ear-1; IC50 [4]: > 750 µM; IC50 [5]: 0.74 µM; ED50 [7]: 32 ug ear-1
